The source of these data is paper PMC4183664 (Journal of the American Chemical Society, 2014).

For data set [1], the system named is SW-480 colon cancer cells. Nature of the data set: Effect of GLUT1 inhibitors on internalization of BLM-Cy5**. The data set is classed as cell-based. As to conditions: pretreatment with different concentrations of inhibitor, 37 °C, 2 h, then 25 μM dye-labeled conjugate 44; 2 s exposure. The procedure, abridged: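 SW480 cells kept in RPMI 1640 with 10% FBS and 1% pen-strep at 37 °C, 5% CO2. Seeded on glass chamber slides at 5000 cells/well for 48 h. At 70% confluence, rinsed with PBS and switched to phenol-red-free RPMI. Pretreated 2 h at 37 °C with cytochalasin B or phloretin, then 25 μM Cy5-labeled conjugate for 1 h at 37 °C. PBS-washed, fixed 5 min in 4% paraformaldehyde, DAPI-mounted, imaged through Cy5 filter with 40× oil objective; cells counted.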

Data set [2] concerns DU145 human prostate cancer cells. Put plainly: MTT cytotoxicity assay. As to conditions: 24 h incubation, four concentrations, 5% DMSO, MTT read at 560 nm. In kind it is cell-based. The procedure, abridged:
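DU145 cells grown in log phase in MEM with 10% FBS and 1% pen-strep. Trypsinized, seeded at 5000 cells/well and incubated 24 h. Medium replaced with compound-containing medium (5% DMSO final) for 24 h. MTT solution (5 mg/mL in PBS, pH 7.4) added for 3 h at 37 °C. Crystals dissolved in DMSO; absorbance read at 560 nm, reference 670 nm. Viability = OD560/[OD560(positive control) − OD560(negative control)], with linear fit.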
For orientation: Formazan colour is commonly taken as a measure of viable cells.

Another data set concerns supercoiled DNA. As to conditions: relative to BLM; cited from earlier work.
Data set [3] relates to supercoiled pSP64 plasmid DNA. Put plainly: Relaxation of supercoiled pSP64 plasmid DNA by Fe. The data set is classed as biochemical. The following applies: Fe(II) chelate; pSP64, 50 mM Tris-HCl pH 8.0, 25 °C, 30 min; agarose gel. The procedure, abridged: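 200 ng supercoiled pSP64 treated with freshly prepared Fe2+ (from ferrous ammonium sulfate) plus compound at 2 or 4 μM, in 50 mM Tris-HCl pH 8.0, 25 °C for 30 min. Quenched with glycerol/bromophenol blue loading buffer. Run on 1% agarose gel in 9 mM Tris-borate pH 8.3 with 320 μM Na2EDTA, 96 V for 2 h. Stained 1 h with 0.5 μg/mL ethidium bromide, destained in water, viewed under UV. Cleaved DNA given as percent of total per lane.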

For `C=C1[C@@H](C)[C@H]2[C@H](Cc3ccccc3)NC(=O)[C@]23OC(=O)/C=C/[C@H](O)CCC[C@@H](C)C/C=C/[C@H]3[C@@H]1O` [cytochalasin B], in data set [1], the “inhibition of BLM-Cy5** (44) binding/uptake” value was “substantial and dose-dependent inhibition”.

With `O=C(CCc1ccc(O)cc1)c1c(O)cc(O)cc1O` [phloretin], the “inhibition of BLM-Cy5** (44) binding/uptake” value in data set [1] was “substantial and dose-dependent inhibition”.

In the case of bleomycin A5 [BLM A5], in data set [2], the “cytotoxicity toward cultured DU145 cells (cell viability, MTT)” value was “the most potent of the derivatives tested”.

Regarding deglycobleomycin A5 [deglycoBLM A5], in the data set on supercoiled DNA, the “double-strand DNA cleavage” value is “much less double-strand cleavage is apparent” and the “potency of supercoiled DNA relaxation, fold less than for BLM” value is recorded as 2–3 fold. Besides, in data set [3], the “extent of double-strand cleavage of plasmid DNA” value is recorded as “minimal double-strand cleavage of plasmid DNA”. In addition, in data set [2], the “cytotoxicity toward cultured DU145 cells (cell viability, MTT)” value is listed as “cytotoxic to DU145 cells but much less so than BLM A5”.
